Test results from paper PMC6035748 (Journal of biomedical materials research. Part A, 2018).
Ends that are not written are not given here.

Key:
[1] = target: integrin αvβ3 (Homo sapiens, UniProt P05106+P06756); assay: Bio-layer interferometry; format: binding
In short: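 Biotinylated test peptide, 25 μM stock in 5% DMSO/95% water, diluted 100-fold in 0.05% Tween 20 in 1X PBS. The peptide was loaded onto streptavidin biosensors for 300 s, with 60 s buffer-only steps on either side. Association ran 600 s against human recombinant integrin αvβ3 at 10–300 nM in the same buffer. kon and koff were fitted to a single-binding-site association model.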

[2] = system: MDA-MB-231 tumors; assay: Biodistribution in orthotopic MDA-MB-231 xenograft mouse model; format: in vivo; conditions: AXT050-IRD800 intravenous, organs harvested 24 h post injection

Sequence of integrin αvβ3 (P06756 31-992 limits assumed): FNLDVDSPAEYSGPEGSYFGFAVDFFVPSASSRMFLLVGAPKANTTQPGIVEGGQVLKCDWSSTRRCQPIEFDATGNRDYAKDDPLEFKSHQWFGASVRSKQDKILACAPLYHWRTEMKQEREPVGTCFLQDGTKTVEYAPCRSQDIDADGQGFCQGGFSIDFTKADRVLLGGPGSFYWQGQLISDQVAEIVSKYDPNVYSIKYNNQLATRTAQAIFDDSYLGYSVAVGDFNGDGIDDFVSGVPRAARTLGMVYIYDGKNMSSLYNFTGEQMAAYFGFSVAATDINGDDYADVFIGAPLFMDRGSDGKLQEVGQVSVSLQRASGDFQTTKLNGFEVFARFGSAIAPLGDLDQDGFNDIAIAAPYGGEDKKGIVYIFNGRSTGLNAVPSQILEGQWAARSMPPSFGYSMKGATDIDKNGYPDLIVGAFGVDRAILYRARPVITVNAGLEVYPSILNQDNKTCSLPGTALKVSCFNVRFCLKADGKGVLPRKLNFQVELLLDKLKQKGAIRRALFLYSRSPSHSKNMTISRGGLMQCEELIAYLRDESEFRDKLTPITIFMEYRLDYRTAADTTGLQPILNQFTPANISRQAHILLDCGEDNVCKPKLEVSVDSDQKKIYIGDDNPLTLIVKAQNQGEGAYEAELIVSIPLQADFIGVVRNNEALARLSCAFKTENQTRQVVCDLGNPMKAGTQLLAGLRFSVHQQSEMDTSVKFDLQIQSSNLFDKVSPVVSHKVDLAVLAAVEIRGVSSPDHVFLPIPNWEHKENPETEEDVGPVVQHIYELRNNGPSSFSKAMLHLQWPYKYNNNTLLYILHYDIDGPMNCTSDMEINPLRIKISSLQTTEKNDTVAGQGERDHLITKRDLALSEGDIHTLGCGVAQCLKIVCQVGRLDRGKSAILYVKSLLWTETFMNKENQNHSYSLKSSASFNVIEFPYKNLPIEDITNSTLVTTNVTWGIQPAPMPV
Sequence of integrin αvβ3 (P05106 27-718 limits assumed): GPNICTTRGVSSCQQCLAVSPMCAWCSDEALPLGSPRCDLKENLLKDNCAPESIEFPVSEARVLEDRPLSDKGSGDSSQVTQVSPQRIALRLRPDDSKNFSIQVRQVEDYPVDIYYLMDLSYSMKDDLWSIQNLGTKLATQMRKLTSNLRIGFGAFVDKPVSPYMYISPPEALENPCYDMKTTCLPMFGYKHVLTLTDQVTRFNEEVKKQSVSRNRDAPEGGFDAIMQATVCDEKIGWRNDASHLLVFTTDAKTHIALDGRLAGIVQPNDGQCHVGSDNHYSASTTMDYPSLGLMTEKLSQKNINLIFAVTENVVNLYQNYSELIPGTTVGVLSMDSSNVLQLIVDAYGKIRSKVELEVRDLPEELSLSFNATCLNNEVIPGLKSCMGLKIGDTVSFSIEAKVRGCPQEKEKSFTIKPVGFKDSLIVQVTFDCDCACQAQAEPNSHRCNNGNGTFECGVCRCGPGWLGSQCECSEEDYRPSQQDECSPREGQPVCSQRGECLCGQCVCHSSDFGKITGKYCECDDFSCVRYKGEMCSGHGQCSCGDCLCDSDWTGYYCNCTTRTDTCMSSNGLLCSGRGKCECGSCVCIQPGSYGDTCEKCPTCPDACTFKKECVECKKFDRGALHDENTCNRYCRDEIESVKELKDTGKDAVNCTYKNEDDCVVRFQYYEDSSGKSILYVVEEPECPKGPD

For LRRFSTAPFAFIDINDVINF [AXT050], the koff [1] was 0.0032 s⁻¹ and the “organ with highest detection / main route of clearance” value [2] was “highest level of its detection in the kidneys”.
